ChEMBL document CHEMBL4325889, “Natural products hybrids: 3,5,4'-Trimethoxystilbene-5,6,7-trimethoxyflavone chimeric analogs as potential cytotoxic agents against diverse human cancer cells” (Eur J Med Chem, 2019)

Assays:
Assay type in all cases: functional
ACHN = experiment: Growth inhibition of human ACHN cells at 10 uM after 48 hrs by SRB assay relative to control; conditions: read-out: GI
How it was run: (§1)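 Screened at the National Cancer Institute by the standard NCI protocol using the sulforhodamine B assay, which measures cellular protein. Single dose of 10 µM. Result is percent growth inhibition; values above 100% mean cell number fell below the initial population. Values are the average of duplicates.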

SF-268 = experiment: Growth inhibition of human SF268 cells at 10 uM after 48 hrs by SRB assay relative to control; conditions: SF-268, 48 h, read-out: GI; how it was run: as §1
K562 = experiment: Growth inhibition of human K562 cells at 10 uM after 48 hrs by SRB assay relative to control; conditions: K562, 48 h, read-out: GI; how it was run: as §1
786-0 = experiment: Growth inhibition of human 786-0 cells at 10 uM after 48 hrs by SRB assay relative to control; conditions: 786-0, 48 h, read-out: GI; how it was run: as §1
HCT-116 = experiment: Growth inhibition of human HCT116 cells at 10 uM after 48 hrs by SRB assay relative to control; conditions: HCT-116, 48 h, read-out: GI; how it was run: as §1
CAKI-1 = experiment: Growth inhibition of human Caki1 cells at 10 uM after 48 hrs by SRB assay relative to control; conditions: CAKI-1, 48 h, read-out: GI; how it was run: as §1
SK-MEL-2 = experiment: Growth inhibition of human SK-MEL-2 cells at 10 uM after 48 hrs by SRB assay relative to control; conditions: SK-MEL-2, 48 h, read-out: GI; how it was run: as §1
NCI/ADR-RES = experiment: Growth inhibition of human NCI/ADR-RES cells at 10 uM after 48 hrs by SRB assay relative to control; conditions: read-out: GI; how it was run: as §1
SF-539 = experiment: Growth inhibition of human SF539 cells at 10 uM after 48 hrs by SRB assay relative to control; conditions: SF-539, 48 h, read-out: GI; how it was run: as §1
Hs-578T = experiment: Growth inhibition of human Hs 578T cells at 10 uM after 48 hrs by SRB assay relative to control; conditions: read-out: GI; how it was run: as §1
HL-60(TB) = experiment: Growth inhibition of human HL-60(TB) cells at 10 uM after 48 hrs by SRB assay relative to control; conditions: HL-60, 48 h, read-out: GI
How it was run: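 Run at NCI under its standard single-dose protocol against a leukemia cell panel. Cells were exposed to 10 µM; growth was read by sulforhodamine B staining of cellular protein and expressed as % growth inhibition versus untreated control. Values above 100% mean the cell population fell below the starting count (cytocidal). Each value is the average of duplicates.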

HOP-92 = experiment: Growth inhibition of human HOP92 cells at 10 uM after 48 hrs by SRB assay relative to control; conditions: HOP-92, 48 h, read-out: GI; how it was run: as §1
Malme-3M = experiment: Growth inhibition of human MALME-3M cells at 10 uM after 48 hrs by SRB assay relative to control; conditions: read-out: GI; how it was run: as §1
MOLT-4 = experiment: Growth inhibition of human MOLT4 cells at 10 uM after 48 hrs by SRB assay relative to control; conditions: MOLT-4, 48 h, read-out: GI; how it was run: as §1
UACC-257 = experiment: Growth inhibition of human UACC257 cells at 10 uM after 48 hrs by SRB assay relative to control; conditions: UACC-257, 48 h, read-out: GI
How it was run: (§2)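 NCI screen against its human cancer cell line panel by the standard NCI protocol, SRB protein stain. Single dose of 10 μM. Percent growth inhibition versus control; values above 100% mean the cell population fell below the starting number. Each value is the mean of duplicates.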

OVCAR-5 = experiment: Growth inhibition of human OVCAR5 cells at 10 uM after 48 hrs by SRB assay relative to control; conditions: OVCAR-5, 48 h, read-out: GI; how it was run: as §1
UO-31 = experiment: Growth inhibition of human UO31 cells at 10 uM after 48 hrs by SRB assay relative to control; conditions: UO-31, 48 h, read-out: GI; how it was run: as §2
MCF7 = experiment: Growth inhibition of human MCF7 cells at 10 uM after 48 hrs by SRB assay relative to control; conditions: MCF7, 48 h, read-out: GI; how it was run: as §1
HOP-62 = experiment: Growth inhibition of human HOP62 cells at 10 uM after 48 hrs by SRB assay relative to control; conditions: HOP-62, 48 h, read-out: GI; how it was run: as §1
SNB-75 = experiment: Growth inhibition of human SNB75 cells at 10 uM after 48 hrs by SRB assay relative to control; conditions: SNB-75, 48 h, read-out: GI; how it was run: as §2
IGROV-1 = experiment: Growth inhibition of human IGROV1 cells at 10 uM after 48 hrs by SRB assay relative to control; conditions: IGROV-1, 48 h, read-out: GI; how it was run: as §1
MDA-MB-468 = experiment: Growth inhibition of human MDA-MB-468 cells at 10 uM after 48 hrs by SRB assay relative to control; conditions: MDA-MB-468, 48 h, read-out: GI; how it was run: as §1
HCT-15 = experiment: Growth inhibition of human HCT15 cells at 10 uM after 48 hrs by SRB assay relative to control; conditions: HCT-15, 48 h, read-out: GI; how it was run: as §1
SNB-19 = experiment: Growth inhibition of human SNB19 cells at 10 uM after 48 hrs by SRB assay relative to control; conditions: SNB-19, 48 h, read-out: GI; how it was run: as §2
SN12C = experiment: Growth inhibition of human SN12C cells at 10 uM after 48 hrs by SRB assay relative to control; conditions: read-out: GI; how it was run: as §1
LOX IMVI = experiment: Growth inhibition of human LOXIMVI cells at 10 uM after 48 hrs by SRB assay relative to control; conditions: read-out: GI; how it was run: as §1
OVCAR-8 = experiment: Growth inhibition of human OVCAR8 cells at 10 uM after 48 hrs by SRB assay relative to control; conditions: OVCAR-8, 48 h, read-out: GI; how it was run: as §1
KM12 = experiment: Growth inhibition of human KM12 cells at 10 uM after 48 hrs by SRB assay relative to control; conditions: KM12, 48 h, read-out: GI; how it was run: as §1
SW-620 = experiment: Growth inhibition of human SW620 cells at 10 uM after 48 hrs by SRB assay relative to control; conditions: SW-620, 48 h, read-out: GI; how it was run: as §2
DU-145 = experiment: Growth inhibition of human DU145 cells at 10 uM after 48 hrs by SRB assay relative to control; conditions: DU-145, 48 h, read-out: GI; how it was run: as §1
RXF 393 = experiment: Growth inhibition of human RXF393 cells at 10 uM after 48 hrs by SRB assay relative to control; conditions: RXF 393, 48 h, read-out: GI; how it was run: as §1
SK-MEL-28 = experiment: Growth inhibition of human SK-MEL-28 cells at 10 uM after 48 hrs by SRB assay relative to control; conditions: SK-MEL-28, 48 h, read-out: GI; how it was run: as §1
PC-3 = experiment: Growth inhibition of human PC3 cells at 10 uM after 48 hrs by SRB assay relative to control; conditions: PC-3, 48 h, read-out: GI; how it was run: as §1
RPMI-8226 = experiment: Growth inhibition of human RPMI8226 cells at 10 uM after 48 hrs by SRB assay relative to control; conditions: RPMI-8226, 48 h, read-out: GI; how it was run: as §1

SMILES | inhibition of growth at 10 µM (ACHN) [%] | inhibition of growth at 10 µM (SF-268) [%] | inhibition of growth at 10 µM (K562) [%] | inhibition of growth at 10 µM (786-0) [%] | inhibition of growth at 10 µM (HCT-116) [%] | inhibition of growth at 10 µM (CAKI-1) [%] | inhibition of growth at 10 µM (SK-MEL-2) [%] | inhibition of growth at 10 µM (NCI/ADR-RES) [%] | inhibition of growth at 10 µM (SF-539) [%] | inhibition of growth at 10 µM (Hs-578T) [%] | inhibition of growth at 10 µM (HL-60(TB)) [%] | inhibition of growth at 10 µM (HOP-92) [%] | inhibition of growth at 10 µM (Malme-3M) [%] | inhibition of growth at 10 µM (MOLT-4) [%] | inhibition of growth at 10 µM (UACC-257) [%] | inhibition of growth at 10 µM (OVCAR-5) [%] | inhibition of growth at 10 µM (UO-31) [%] | inhibition of growth at 10 µM (MCF7) [%] | inhibition of growth at 10 µM (HOP-62) [%] | inhibition of growth at 10 µM (SNB-75) [%] | also measured
COc1cc2oc(-c3cccc(NC(=O)c4ccc5c(c4)OCO5)c3)cc(=O)c2c(OC)c1OC | 52.2 | 51.9 | 82.6 | 80.5 | 64.5 | 22.9 | 37.6 | 42.4 | 43 | 54.8 | 65.4 | 106 | 23.6 | 97.1 | 22.7 | 6.14 | 75.8 | 56.4 | 45.6 | 32.6 | inhibition of growth at 10 µM (IGROV-1): 53%; inhibition of growth at 10 µM (MDA-MB-468): 24.5%; inhibition of growth at 10 µM (HCT-15): 67.9%; inhibition of growth at 10 µM (SNB-19): 54.4%; inhibition of growth at 10 µM (SN12C): 57.9%; inhibition of growth at 10 µM (LOX IMVI): 60.5%; inhibition of growth at 10 µM (OVCAR-8): 53.7%; inhibition of growth at 10 µM (KM12): 48.7%; inhibition of growth at 10 µM (SW-620): 36%; inhibition of growth at 10 µM (DU-145): 47.1%; inhibition of growth at 10 µM (RXF 393): 53.5%; inhibition of growth at 10 µM (SK-MEL-28): 44.9%; inhibition of growth at 10 µM (PC-3): 112%; inhibition of growth at 10 µM (RPMI-8226): 154%
COc1cc(NC(=O)c2cccc(-c3cc(=O)c4c(OC)c(OC)c(OC)cc4o3)c2)cc(OC)c1OC | 43.3 | 32.9 | 72.4 | 68.2 | 51.4 | 59.4 | 58.3 | 48.9 | 47.4 | 90.8 | 64 | 75.3 | 43.6 | 89.6 | 47.2 | 14 | 79.1 | 65.7 | 62.5 | 25.3 | inhibition of growth at 10 µM (IGROV-1): 48.2%; inhibition of growth at 10 µM (MDA-MB-468): 52.6%; inhibition of growth at 10 µM (HCT-15): 59.3%; inhibition of growth at 10 µM (SNB-19): 43.7%; inhibition of growth at 10 µM (SN12C): 54.1%; inhibition of growth at 10 µM (LOX IMVI): 75.6%; inhibition of growth at 10 µM (OVCAR-8): 69.1%; inhibition of growth at 10 µM (KM12): 54.2%; inhibition of growth at 10 µM (SW-620): 33%; inhibition of growth at 10 µM (DU-145): 45.7%; inhibition of growth at 10 µM (RXF 393): 46.8%; inhibition of growth at 10 µM (SK-MEL-28): 36.5%; inhibition of growth at 10 µM (PC-3): 47.6%; inhibition of growth at 10 µM (RPMI-8226): 99.7%
